The results in this text go back to ChEMBL document CHEMBL4304819, “Natural product pectolinarigenin exhibits potent anti-metastatic activity in colorectal carcinoma cells in vitro and in vivo” (2019).

Calls of active or inactive are those of the source. No cut-off for these calls is given here.

In experiment [1] the test system is CT26. The experiment is described as follows: Induction of apoptosis in mouse CT26 cells assessed as early apoptotic cells at 10 uM after 48 hrs by Annexin V-FITC/propidium iodide staining-based flow cytometric analysis (reference value: 2.84 %). In kind it is functional. An outline of the steps: (§1)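 CT26 cells seeded at 1–2 × 10^5 per well in six-well plates for 24 h, then exposed to PEC (0–40 μM) for 24 or 48 h. Cells harvested, washed twice in cold PBS, stained with Annexin V-FITC/PI and read by flow cytometry. Early apoptotic = Annexin V+ only; late apoptotic = Annexin V+/PI+. Mean ± SD of three experiments.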
A general note: In flow cytometry, cells or beads pass a laser one at a time.

Experiment [2] relates to CT26. The experiment is described as follows: Antimetastatic activity against mouse CT26 cells allografted in Balb/c mouse assessed as decrease in CD11b-positive/Gr1-positive myeloid cells level in tumour at 50 mg/kg, ip administered daily for 14 days starting from 6 days post implantation flow cytometric analysis (reference value: 10 %). Format: functional. More on the design: scale not given: the % may be the effect or the level left.

The subject of experiment [3] is CT26. The experiment is described as follows: Induction of apoptosis in mouse CT26 cells assessed as necrotic cells at 10 uM after 48 hrs by Annexin V-FITC/propidium iodide staining-based flow cytometric analysis (reference value: 1.80 %). In kind it is functional. An outline of the steps: as §1
The test system of experiment [4] is HCT-116. The experiment is described as follows: Induction of apoptosis in human HCT116 cells assessed as appearance of condensed nuclei up to 40 uM after 48 hrs by Hoechst 33258 staining-based fluorescent microscopic analysis. Format: functional, cell-based. An outline of the steps:
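Cells (1–2 × 10^5 per well) plated on 18-mm coverslips in six-well plates for 24 h, treated at various concentrations for 48 h, washed with cold PBS, fixed 15 min in 4% paraformaldehyde, stained with Hoechst 33258 (5 μg/ml); condensed/fragmented nuclei scored by fluorescence microscopy (10×); stained positive cells, mean ± SD of three experiments.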

Experiment [5] relates to CT26. The experiment is described as follows: Antimetastatic activity against mouse CT26 cells allografted in Balb/c mouse assessed as decrease in CD11b-positive/Gr1-positive myeloid cells level in peripheral blood at 50 mg/kg, ip administered daily for 14 days starting from 6 days post implantation flow cytometric analysis (reference value: 33.2 %). More on the design: scale not given: the % may be the effect or the level left. In kind it is functional.

Experiment [6] deals with CT26. The experiment is described as follows: Induction of apoptosis in mouse CT26 cells assessed as viable cells at 10 uM after 48 hrs by Annexin V-FITC/propidium iodide staining-based flow cytometric analysis (reference value: 88.9 %). Format: functional. The following applies: CT26, 48 h, read-out: Activity. In outline: as §1
The target in experiment [7] is Signal transducer and activator of transcription 3 (Homo sapiens) (UniProt P40763). The experiment is described as follows: Inhibition of STAT3 phosphorylation in human HCT116 cells after 48 hrs by Western blot analysis. Format: cell-based. An outline of the steps:
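HCT116 cells treated 48 h with PEC at 0, 10, 20 and 40 μM, lysed in RIPA. Equal protein by Lowry, SDS-PAGE, PVDF transfer. Block 1 h at 37 °C, anti-Stat3 and anti-p-Stat3 Tyr705 overnight at 4 °C, secondary 1 h, ECL. β-actin loading control; bands quantified by densitometry.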
In general terms: In western blotting, separated proteins are transferred to a membrane and probed.

For experiment [8], the system named is CT26. The experiment is described as follows: Induction of apoptosis in mouse CT26 cells assessed as necrotic cells at 20 uM after 48 hrs by Annexin V-FITC/propidium iodide staining-based flow cytometric analysis (reference value: 1.80 %). In kind it is functional. In outline: as §1
Experiment [9] deals with SW48. The experiment is described as follows: Inhibition of colony formation in human SW48 cells assessed as reduction in number of colonies up to 40 uM incubated for 24 hrs supplemented with fresh medium containing compound every 3 days for 12 days by crystal violet staining-based microscopic analysis. In kind it is functional, cell-based. An outline of the steps: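 400–800 cells per well seeded in 6-well plates; after 24 h, PEC (0–40 μM) added. Medium with or without compound replaced every three days for 12 days. Colonies washed in cold PBS, fixed in methanol, stained 15 min with 0.5% crystal violet and counted under a microscope. Mean ± SD of three experiments.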

In experiment [10] the test system is HCT-116. The experiment is described as follows: Antiinvasive activity against human HCT116 cells after 48 hrs by crystal violet staining based light microscopic analysis. In kind it is functional, cell-based. An outline of the steps:
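Transwell membrane upper surface coated with Matrigel diluted 1:5 in serum-free medium. 5 × 10^4 cells in serum-free medium in upper part, 10% FBS medium below, treated with various concentrations for 48 h. Non-invading cells removed; underside cells fixed in methanol, stained with 0.5% crystal violet, counted by light microscopy; expressed as % inhibition versus untreated.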

The subject of experiment [11] is CT26. The experiment is described as follows: Induction of apoptosis in mouse CT26 cells assessed as viable cells at 40 uM after 48 hrs by Annexin V-FITC/propidium iodide staining-based flow cytometric analysis (reference value: 88.9 %). The following applies: CT26, 48 h, read-out: Activity. In kind it is functional. In outline: as §1

Sequence of Signal transducer and activator of transcription 3 (Homo sapiens) (P40763 whole entry): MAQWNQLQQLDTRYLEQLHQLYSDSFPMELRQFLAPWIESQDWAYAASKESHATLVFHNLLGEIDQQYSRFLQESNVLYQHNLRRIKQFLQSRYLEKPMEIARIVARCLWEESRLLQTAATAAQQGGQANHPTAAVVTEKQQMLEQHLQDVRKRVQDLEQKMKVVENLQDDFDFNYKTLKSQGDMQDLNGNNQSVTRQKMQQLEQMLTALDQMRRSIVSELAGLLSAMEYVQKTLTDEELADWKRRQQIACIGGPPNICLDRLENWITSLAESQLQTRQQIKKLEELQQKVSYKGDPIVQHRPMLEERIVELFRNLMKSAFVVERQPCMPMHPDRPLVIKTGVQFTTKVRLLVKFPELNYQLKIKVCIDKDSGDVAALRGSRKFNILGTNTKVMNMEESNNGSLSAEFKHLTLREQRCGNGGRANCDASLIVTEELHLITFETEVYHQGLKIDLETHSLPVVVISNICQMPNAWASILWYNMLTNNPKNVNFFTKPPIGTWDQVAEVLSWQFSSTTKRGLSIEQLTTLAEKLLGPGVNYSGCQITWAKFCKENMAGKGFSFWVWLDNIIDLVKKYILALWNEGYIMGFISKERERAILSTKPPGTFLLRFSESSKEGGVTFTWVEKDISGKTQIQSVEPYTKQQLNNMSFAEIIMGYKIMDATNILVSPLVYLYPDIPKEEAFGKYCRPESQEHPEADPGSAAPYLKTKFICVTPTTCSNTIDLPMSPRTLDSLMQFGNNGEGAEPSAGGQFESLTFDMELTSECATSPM

With `COc1ccc(-c2cc(=O)c3c(O)c(OC)c(O)cc3o2)cc1` [PECTOLINARIGENIN], the Activity was 3.57% in [1]; 6.47% in experiment [2]; 3.82% in experiment [3]; 20.4% in [5]; 1.94% in experiment [8]. In addition, the outcome in [4] was Active. In addition, the viability at 10 µM in experiment [6] turned out to be 77.1%. The inhibition result in [7] and in experiment [10] was “Dose-dependent effect” in each case. Besides, the inhibition result in experiment [9] is “Active”. Besides, the viability at 40 µM in experiment [11] is 67.3%.
